Experimental data published in ChEMBL document CHEMBL1131479, “(R)-3,N-dimethyl-N-[1-methyl-3-(4-methyl-piperidin-1-yl) propyl]benzenesulfonamide: the first selective 5-HT7 receptor antagonist” (J Med Chem, 1998).
Each block holds one compound with its values, some of them ahead of it.

Tests used:
[1] = biological target: T1, 5-hydroxytryptamine receptor 7 (Homo sapiens, UniProt P34969); test: Binding affinity towards cloned human 5-hydroxytryptamine 7 receptor expressed in HEK 293 cells using [3H]5-CT; assay type: cell-based, HEK293
T1 sequence (P34969 whole entry): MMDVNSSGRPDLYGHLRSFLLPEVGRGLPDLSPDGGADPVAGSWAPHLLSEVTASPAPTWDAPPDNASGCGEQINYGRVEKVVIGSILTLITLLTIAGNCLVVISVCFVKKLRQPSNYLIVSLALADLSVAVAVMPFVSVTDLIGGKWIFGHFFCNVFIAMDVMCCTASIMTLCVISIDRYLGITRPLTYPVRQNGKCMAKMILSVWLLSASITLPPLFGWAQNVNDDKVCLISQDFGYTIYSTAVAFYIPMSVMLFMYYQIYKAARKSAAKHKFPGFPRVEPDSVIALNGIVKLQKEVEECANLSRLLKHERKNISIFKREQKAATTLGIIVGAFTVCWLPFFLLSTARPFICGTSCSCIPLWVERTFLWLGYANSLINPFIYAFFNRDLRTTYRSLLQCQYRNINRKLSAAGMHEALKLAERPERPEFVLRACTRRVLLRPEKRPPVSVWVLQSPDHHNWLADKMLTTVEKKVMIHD
How it was run: (§1)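 Radioligand displacement binding on the receptor source and radioligand named in each line. Each value is the mean of at least two determinations, and every determination lay within 0.2 log unit of that mean.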

[2] = biological target: T2, 5-hydroxytryptamine receptor 1A (Homo sapiens, UniProt P08908); test: The compound was tested for its binding affinity towards cloned human 5-hydroxytryptamine 1A receptor in HEK 293 cells using [3H]8-OH-DPAT.; assay type: cell-based, HEK293; how it was run: as §1
T2 sequence (P08908 whole entry): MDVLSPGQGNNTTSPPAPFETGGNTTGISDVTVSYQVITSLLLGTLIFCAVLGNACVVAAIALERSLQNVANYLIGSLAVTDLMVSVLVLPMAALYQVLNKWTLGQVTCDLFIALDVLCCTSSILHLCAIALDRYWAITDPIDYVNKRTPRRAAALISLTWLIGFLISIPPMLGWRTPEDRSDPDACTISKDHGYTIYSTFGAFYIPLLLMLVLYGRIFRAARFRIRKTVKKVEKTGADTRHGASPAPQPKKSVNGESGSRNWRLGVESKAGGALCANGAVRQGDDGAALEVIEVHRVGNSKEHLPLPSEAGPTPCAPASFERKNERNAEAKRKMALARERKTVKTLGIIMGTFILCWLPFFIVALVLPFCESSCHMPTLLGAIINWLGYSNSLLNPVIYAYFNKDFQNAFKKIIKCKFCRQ

[3] = biological target: 5-hydroxytryptamine receptor 1B (Homo sapiens, UniProt P28222); test: The compound was tested for its binding affinity towards cloned human 5-hydroxytryptamine 1B receptor in CHO cells using [3H]5-HT; assay type: cell-based
Sequence of 5-hydroxytryptamine receptor 1B (P28222 whole entry): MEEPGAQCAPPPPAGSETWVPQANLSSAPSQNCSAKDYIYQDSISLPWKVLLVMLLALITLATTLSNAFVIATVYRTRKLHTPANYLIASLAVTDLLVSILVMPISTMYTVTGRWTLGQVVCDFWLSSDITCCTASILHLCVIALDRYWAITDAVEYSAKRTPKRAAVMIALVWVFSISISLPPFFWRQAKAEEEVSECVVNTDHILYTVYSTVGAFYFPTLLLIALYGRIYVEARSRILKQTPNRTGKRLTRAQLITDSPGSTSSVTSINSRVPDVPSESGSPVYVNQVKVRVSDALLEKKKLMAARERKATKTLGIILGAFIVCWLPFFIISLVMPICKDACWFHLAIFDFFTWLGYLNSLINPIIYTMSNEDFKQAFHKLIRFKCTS
How it was run: (§2)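 Radioligand displacement on cloned human receptors expressed in the host cell line listed in each line. Values are the mean of at least two determinations, each within 0.2 log unit of the mean.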

[4] = biological target: 5-hydroxytryptamine receptor 1D (Homo sapiens, UniProt P28221); test: The compound was tested for its binding affinity towards cloned human 5-hydroxytryptamine 1D receptor in CHO cells using [3H]5-HT.; assay type: cell-based; how it was run: as §2
Sequence of 5-hydroxytryptamine receptor 1D (P28221 whole entry): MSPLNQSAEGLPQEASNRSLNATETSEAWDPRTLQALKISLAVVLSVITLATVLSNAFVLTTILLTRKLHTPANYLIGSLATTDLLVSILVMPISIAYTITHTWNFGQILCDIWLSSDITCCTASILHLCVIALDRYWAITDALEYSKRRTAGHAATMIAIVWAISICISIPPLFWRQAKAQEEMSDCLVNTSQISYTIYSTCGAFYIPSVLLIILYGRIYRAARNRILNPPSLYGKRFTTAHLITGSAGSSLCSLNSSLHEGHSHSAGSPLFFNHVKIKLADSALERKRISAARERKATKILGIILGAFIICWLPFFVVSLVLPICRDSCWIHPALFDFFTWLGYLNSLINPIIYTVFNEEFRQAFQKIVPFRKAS

[5] = biological target: 5-hydroxytryptamine receptor 1E (Homo sapiens, UniProt P28566); test: The compound was tested for its binding affinity towards cloned human 5-hydroxytryptamine 1E receptor in CHO cells using [3H]5-HT.; assay type: cell-based; how it was run: as §2
Sequence of 5-hydroxytryptamine receptor 1E (P28566 whole entry): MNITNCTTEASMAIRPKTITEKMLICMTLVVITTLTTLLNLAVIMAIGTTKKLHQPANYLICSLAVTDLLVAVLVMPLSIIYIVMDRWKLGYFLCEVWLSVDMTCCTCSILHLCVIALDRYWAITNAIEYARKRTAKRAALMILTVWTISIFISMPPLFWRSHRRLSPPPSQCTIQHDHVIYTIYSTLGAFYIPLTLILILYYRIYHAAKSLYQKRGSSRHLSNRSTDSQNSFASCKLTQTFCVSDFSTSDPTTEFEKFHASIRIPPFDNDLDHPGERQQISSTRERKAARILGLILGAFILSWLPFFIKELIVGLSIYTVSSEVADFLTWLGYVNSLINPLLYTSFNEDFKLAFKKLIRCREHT

[6] = biological target: 5-hydroxytryptamine receptor 2A (Homo sapiens, UniProt P28223); test: The compound was tested for its binding affinity towards cloned human 5-hydroxytryptamine 2A receptor in HEK293 cells using [3H]-ketanserin.; assay type: cell-based; how it was run: as §2
Sequence of 5-hydroxytryptamine receptor 2A (P28223 whole entry): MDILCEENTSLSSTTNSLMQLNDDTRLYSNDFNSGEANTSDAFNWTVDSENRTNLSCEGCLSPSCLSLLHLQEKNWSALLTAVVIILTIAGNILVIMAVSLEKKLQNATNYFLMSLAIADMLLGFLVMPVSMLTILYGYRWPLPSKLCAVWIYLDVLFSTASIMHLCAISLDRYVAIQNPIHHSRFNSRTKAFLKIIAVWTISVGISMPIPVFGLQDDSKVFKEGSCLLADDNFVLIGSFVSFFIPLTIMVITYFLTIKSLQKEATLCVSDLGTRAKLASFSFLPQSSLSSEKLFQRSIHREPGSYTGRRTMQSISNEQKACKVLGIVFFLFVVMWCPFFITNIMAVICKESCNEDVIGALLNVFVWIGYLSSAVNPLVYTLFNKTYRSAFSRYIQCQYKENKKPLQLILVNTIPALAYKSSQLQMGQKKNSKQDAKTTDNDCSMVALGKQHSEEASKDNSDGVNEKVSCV

[7] = biological target: T3, 5-hydroxytryptamine receptor 1F (Homo sapiens, UniProt P30939); test: The compound was tested for its binding affinity towards cloned human 5-hydroxytryptamine 1F receptor in CHO cells using [3H]5-HT.; assay type: cell-based; how it was run: as §1
T3 sequence (P30939 whole entry): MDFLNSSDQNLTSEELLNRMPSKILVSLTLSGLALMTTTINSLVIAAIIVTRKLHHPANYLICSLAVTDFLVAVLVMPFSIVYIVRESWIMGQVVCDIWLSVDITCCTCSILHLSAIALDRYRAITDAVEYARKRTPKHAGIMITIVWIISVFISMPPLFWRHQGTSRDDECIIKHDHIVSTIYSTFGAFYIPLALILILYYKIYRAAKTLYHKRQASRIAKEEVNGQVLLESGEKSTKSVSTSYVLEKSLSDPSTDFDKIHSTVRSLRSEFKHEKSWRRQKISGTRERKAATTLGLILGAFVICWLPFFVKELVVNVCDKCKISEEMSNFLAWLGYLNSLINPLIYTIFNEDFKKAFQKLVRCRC

[8] = biological target: 5-hydroxytryptamine receptor 2B (Homo sapiens, UniProt P41595); test: The compound was tested for its binding affinity towards cloned human 5-hydroxytryptamine 2B receptors in HEK293 cells using [3H]5-HT.; assay type: cell-based
Sequence of 5-hydroxytryptamine receptor 2B (P41595 whole entry): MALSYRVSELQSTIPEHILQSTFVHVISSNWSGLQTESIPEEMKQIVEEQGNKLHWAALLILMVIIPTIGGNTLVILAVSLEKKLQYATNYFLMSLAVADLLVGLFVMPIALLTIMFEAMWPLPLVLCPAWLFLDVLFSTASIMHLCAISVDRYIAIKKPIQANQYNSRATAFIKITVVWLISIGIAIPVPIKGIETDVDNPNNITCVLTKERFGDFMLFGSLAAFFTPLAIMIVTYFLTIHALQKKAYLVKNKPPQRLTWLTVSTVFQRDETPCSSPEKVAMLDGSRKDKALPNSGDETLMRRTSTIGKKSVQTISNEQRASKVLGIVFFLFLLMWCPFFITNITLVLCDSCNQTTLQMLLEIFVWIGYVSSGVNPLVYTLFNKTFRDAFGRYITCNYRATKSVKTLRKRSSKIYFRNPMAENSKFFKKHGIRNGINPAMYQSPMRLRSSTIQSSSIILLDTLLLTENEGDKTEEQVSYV
How it was run: (§3)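 Radioligand displacement binding on cloned human receptors expressed in HEK 293 cells: 5-HT2B labelled with [3H]-5-HT, 5-HT7 labelled with [3H]-5-CT. Each value is the mean of at least two determinations, each within 0.2 log unit of the mean.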

[9] = biological target: T4, 5-hydroxytryptamine receptor 2C (Homo sapiens, UniProt P28335); test: The compound was tested for its binding affinity towards cloned human 5-hydroxytryptamine 2C receptor in HEK293 cells using [3H]mesulergine.; assay type: cell-based; how it was run: as §1
T4 sequence (P28335 whole entry): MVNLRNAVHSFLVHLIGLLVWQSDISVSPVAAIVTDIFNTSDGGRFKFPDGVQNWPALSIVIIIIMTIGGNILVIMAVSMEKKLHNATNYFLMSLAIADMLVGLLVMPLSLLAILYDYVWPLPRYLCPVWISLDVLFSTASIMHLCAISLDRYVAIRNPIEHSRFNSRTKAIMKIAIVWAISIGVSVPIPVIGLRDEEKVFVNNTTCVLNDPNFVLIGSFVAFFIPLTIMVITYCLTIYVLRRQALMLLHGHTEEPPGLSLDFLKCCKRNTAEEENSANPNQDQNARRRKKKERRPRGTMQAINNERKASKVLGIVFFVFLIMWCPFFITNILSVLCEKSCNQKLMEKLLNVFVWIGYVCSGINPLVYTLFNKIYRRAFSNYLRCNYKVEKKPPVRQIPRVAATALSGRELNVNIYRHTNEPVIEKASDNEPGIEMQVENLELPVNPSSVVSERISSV

[10] = biological target: T1, 5-hydroxytryptamine receptor 7; test: The compound was tested for its binding affinity towards cloned human 5-hydroxytryptamine 7 receptor in HEK 293 cells using [3H]5-CT.; assay type: cell-based, HEK293; how it was run: as §3
[11] = biological target: 5-hydroxytryptamine receptor 6 (Homo sapiens, UniProt P50406); test: The compound was tested for its binding affinity towards cloned human 5-hydroxytryptamine 6 receptor in HeLa cells using […].; assay type: cell-based; how it was run: as §2
Sequence of 5-hydroxytryptamine receptor 6 (P50406 whole entry): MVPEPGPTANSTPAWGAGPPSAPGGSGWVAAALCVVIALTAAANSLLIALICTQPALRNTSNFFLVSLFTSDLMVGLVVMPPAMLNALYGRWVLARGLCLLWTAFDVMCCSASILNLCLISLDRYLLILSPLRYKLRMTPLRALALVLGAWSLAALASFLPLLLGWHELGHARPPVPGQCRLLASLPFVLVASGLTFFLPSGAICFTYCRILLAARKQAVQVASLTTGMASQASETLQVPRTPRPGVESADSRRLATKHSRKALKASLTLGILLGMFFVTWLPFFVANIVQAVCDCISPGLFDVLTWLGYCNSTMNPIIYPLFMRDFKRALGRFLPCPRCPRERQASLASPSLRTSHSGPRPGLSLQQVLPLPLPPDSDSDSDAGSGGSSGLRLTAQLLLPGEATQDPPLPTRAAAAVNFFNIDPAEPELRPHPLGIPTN

D(2) dopamine receptor = D(2) dopamine receptor (Homo sapiens, UniProt P14416); test: The compound was tested for its binding affinity towards cloned human Dopamine receptor D2 in CHO cells using [125I]iodosulpiride.; assay type: cell-based
Sequence of D(2) dopamine receptor (P14416 whole entry): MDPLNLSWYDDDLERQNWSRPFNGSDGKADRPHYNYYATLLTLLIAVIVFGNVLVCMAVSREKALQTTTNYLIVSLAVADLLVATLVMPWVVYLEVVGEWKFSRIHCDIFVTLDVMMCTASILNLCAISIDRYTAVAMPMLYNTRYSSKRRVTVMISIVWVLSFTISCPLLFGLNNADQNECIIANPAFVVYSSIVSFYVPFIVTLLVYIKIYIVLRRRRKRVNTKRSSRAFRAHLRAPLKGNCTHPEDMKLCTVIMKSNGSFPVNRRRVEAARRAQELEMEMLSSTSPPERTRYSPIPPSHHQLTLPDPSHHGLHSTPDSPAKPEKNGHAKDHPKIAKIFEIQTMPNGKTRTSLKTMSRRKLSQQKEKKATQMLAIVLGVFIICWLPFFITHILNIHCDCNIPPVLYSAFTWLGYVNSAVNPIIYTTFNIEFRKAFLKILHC

D(3) dopamine receptor = D(3) dopamine receptor (Homo sapiens, UniProt P35462); test: The compound was tested for its binding affinity towards cloned human Dopamine receptor D3 in CHO cells using [125I]iodosulpiride.; assay type: cell-based
Sequence of D(3) dopamine receptor (P35462 whole entry): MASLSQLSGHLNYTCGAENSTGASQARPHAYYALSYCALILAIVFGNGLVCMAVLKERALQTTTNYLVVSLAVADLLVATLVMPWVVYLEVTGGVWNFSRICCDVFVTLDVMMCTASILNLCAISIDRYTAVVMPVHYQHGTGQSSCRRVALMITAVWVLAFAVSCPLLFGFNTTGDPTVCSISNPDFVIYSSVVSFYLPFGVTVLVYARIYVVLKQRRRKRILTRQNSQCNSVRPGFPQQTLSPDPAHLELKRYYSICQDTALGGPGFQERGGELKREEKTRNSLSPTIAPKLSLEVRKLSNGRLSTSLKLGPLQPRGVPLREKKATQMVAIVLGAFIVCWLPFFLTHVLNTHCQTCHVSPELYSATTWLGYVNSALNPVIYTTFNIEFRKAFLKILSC

[12] = biological target: T5, Alpha-1B adrenergic receptor (Homo sapiens, UniProt P35368); test: The compound was tested for its binding affinity towards adrenergic alpha-1B receptors
T5 sequence (P35368 whole entry): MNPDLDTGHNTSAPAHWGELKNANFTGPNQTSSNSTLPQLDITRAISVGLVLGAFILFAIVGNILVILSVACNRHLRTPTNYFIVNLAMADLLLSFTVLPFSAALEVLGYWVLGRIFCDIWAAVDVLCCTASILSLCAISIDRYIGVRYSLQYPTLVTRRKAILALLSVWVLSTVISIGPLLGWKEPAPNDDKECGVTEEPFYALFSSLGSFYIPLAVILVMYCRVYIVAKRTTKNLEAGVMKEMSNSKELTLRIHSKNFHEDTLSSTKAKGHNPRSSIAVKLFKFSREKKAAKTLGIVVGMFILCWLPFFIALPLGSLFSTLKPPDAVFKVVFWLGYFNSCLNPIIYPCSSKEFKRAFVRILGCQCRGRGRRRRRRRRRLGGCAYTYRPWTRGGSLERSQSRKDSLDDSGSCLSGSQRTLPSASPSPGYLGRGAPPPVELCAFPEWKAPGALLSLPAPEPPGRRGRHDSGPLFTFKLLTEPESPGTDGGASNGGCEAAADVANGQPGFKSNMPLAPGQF

- Ki [1]: 20 nM
SMILES: CC1CCN(CC[C@@H](C)N(C)S(=O)(=O)c2ccc(Br)c(Br)c2)CC1

- Ki [1]: 31.6 nM
SMILES: CC1CCN(CC[C@@H](C)N(C)S(=O)(=O)c2cccc3ccccc23)CC1

- Ki [1]: 31.6 nM
SMILES: CC1CCN(CC[C@@H](C)N(C)S(=O)(=O)c2ccc(Cl)c(Cl)c2)CC1

- Ki [1]: > 10000 nM
SMILES: C[C@H]1CCCN(CC[C@H](C)N(C)S(=O)(=O)c2cccc3ccccc23)C1

- Ki [2]: > 7940 nM
- Ki [3]: > 5010 nM
- Ki [4]: 3160 nM
- Ki [5]: > 15800 nM
- Ki [6]: > 15800 nM
- Ki [7]: > 6310 nM
- Ki [8]: > 5010 nM
- Ki [9]: > 15800 nM
- Ki [10]: 31.6 nM
- Ki [11]: > 15800 nM
- Ki (D(2) dopamine receptor): 3980 nM
- Ki (D(3) dopamine receptor): 3980 nM
- Ki [12]: > 15800 nM
SMILES: Cc1cccc(S(=O)(=O)N(C)[C@H](C)CCN2CCC(C)CC2)c1 [SB-258719]

The remaining lines, values behind:

SMILES: C[C@@H]1CCCN(CC[C@@H](C)N(C)S(=O)(=O)c2cccc3ccccc23)C1
- Ki [1]: 126 nM

SMILES: C[C@H]1CCCN(CC[C@@H](C)N(C)S(=O)(=O)c2cccc3ccccc23)C1
- Ki [1]: 631 nM

SMILES: CC1CCCN(CCC(C)N(C)S(=O)(=O)c2cccc3ccccc23)C1 (configuration not stated)
- Ki [1]: 63.1 nM

SMILES: C[C@@H]1CCCN(CC[C@H](C)N(C)S(=O)(=O)c2cccc3ccccc23)C1
- Ki [1]: 1580 nM

SMILES: CC1CCN(CC[C@@H](C)N(C)S(=O)(=O)c2cc(Br)c(Br)s2)CC1
- Ki [1]: 15.8 nM
